From paper PMC3629956 (Molecular imaging and biology : MIB : the official …, 2012)
Where a SMILES comes first, the peptide text is derived from it. Bridges are numbered along the chain shown (N, C = ends). The star is where a group is joined. DOTA = O=C(O)CN1CCN(CC(=O)O)CCN(CC(=O)*)CCN(CC(=O)O)CC1

Tests used:
[1] = format: physicochemical; conditions: pH 7.4
Probe stability in PBS = format: physicochemical; conditions: PBS pH 7.4, 37°C, 3.7 MBq in 0.5 mL, HPLC
How it was run: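 Radiolabeled peptide (3.7 MBq) was added to 0.5 mL PBS and held at 37°C for 1, 6 and 24 h. At each time an aliquot was taken and radiochemical purity was measured by radio-HPLC on a C18 reversed-phase column, with UV at 214/254 nm. Results are given as % intact tracer.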

[2] = test system: U87MG human glioblastoma cells; assay: Cell efflux; format: cell-based; conditions: after 2 h efflux incubation
How it was run: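 Cells seeded at 2.5×10^5/well 24 h ahead, then loaded with 370 kBq/well radiotracer for 2 h at 37°C to allow internalization. After two PBS washes, cells were kept in culture medium for 15, 30, 60 and 120 min, washed three times with PBS and detached with 0.25% trypsin/0.02% EDTA. Cell-bound activity was gamma counted and expressed as % of added dose after decay correction. Two experiments, triplicate wells.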

in vivo = conditions: female, athymic nude, mouse, 7.4 MBq, total radioactivity

NCCCC[C@@H]1NC(=O)[C@@H]2CCCN2C(=O)[C@H](CC(N)=O)NC(=O)[C@H](CO)NC(=O)[C@H](CC(N)=O)NC(=O)CNC(=O)[C@@H](NC(=O)CN2CCN(CC(=O)O)CCN(CC(=O)O)CCN(CC(=O)O)CC2)CSSC[C@@H](C(N)=O)NC(=O)[C@H](CO)NC1=O [^64Cu-DOTA-GX1, metal not drawn] ({DOTA}-CGNSNPKSC-NH2; disulfide 1-9; N-terminus and C-terminus assumed)
octanol/water partition coefficient (log P) [1]: −2.42±0.003
percentage of intact tracer in PBS (Probe stability in PBS; 6 h incubation): more than 95%
percentage of intact tracer in PBS (Probe stability in PBS; 24 h incubation): more than 91%
radioactivity still associated with the cells [2]: 76%
tissue uptake at 24 h (in vivo; U87MG tumor uptake (biodistribution)): 6.46 ± 0.29 %ID/g
tissue uptake at 24 h (in vivo; liver uptake (biodistribution)): 5.03 ± 0.14 %ID/g
